Only some compounds are listed: those with a hit (about 2.6% of all), similar ones and a draw of the others.
Rin1 Abl inh: inhibitors of human Rin1-Abl protein interaction. P00519+Q13671. TR-FRET Rin1/Abl binding, biochemical. inhibition, % at 7.35 µM. 360,000 tested, 0.4% active; in the data active means inhibition above about 5%, passing the limit was not always enough
Rce1 inh: blocks yeast Ras-converting enzyme | Q03530 | yeast membranes, quenched prenylated peptide cleavage fluorescence | calls only | 290,000 tested, 0.27% active | AID 2563;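 active means fall in fluorescence gain of 50% or more versus controls, with final raw signal at or below 3038400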
Myeloid diff MLP: promotes myeloid progenitor differentiation | ER-HoxA9 myeloid progenitors, lysozyme-GFP differentiation, flow cytometry | calls only at 10 µM | 360,000 tested, 1% active | AID 624256;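 active means normalized GFP-positive differentiation at or above the plate's own cutoff, the solvent-only control mean plus 3 SD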;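 further: cells exposed to compound for four days before flow analysis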
GRK2 inh: blocks RNA aptamer binding to human GRK2; AID 488847; P25098; 330,000 tested, 0.59% active; bead flow cytometry, FAM-aptamer displacement from GRK2; inhibition of aptamer binding, % at 10 µM;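 active means inhibition of aptamer binding above 40%, roughly 3 SD of noise, on plates passing a quality check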;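 further: median bead fluorescence of bound FAM aptamer so fluorescent compounds give negative values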
Target sequence (P25098 whole entry, looked up): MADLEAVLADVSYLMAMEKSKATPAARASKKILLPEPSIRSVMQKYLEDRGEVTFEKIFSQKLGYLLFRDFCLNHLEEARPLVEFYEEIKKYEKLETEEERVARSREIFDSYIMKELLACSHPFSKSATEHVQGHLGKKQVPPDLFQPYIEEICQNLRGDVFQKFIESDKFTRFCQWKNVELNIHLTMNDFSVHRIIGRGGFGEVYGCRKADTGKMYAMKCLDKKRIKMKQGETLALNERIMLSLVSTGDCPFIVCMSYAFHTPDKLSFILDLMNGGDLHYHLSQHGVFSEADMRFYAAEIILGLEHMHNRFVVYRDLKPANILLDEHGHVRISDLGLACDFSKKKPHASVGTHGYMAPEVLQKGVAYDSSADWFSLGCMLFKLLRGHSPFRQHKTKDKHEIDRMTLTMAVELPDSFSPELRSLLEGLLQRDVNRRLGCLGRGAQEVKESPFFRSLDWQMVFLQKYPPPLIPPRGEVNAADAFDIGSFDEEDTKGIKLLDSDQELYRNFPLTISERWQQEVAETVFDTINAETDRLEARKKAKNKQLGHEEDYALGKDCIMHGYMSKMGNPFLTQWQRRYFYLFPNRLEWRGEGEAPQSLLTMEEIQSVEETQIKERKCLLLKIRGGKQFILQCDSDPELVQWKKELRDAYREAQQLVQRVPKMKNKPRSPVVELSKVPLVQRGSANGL
SKN-1 inh: C. elegans SKN-1 inhibition; C. elegans VP596 Pgst-4::GFP/RFP ratio, acrylamide-induced, 24 h; 360,000 tested, 0.49% active; AID 624304; inhibition, % at 21.8 µM;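 active means interference check ratio from 0.5 to 1.5 plus GFP to RFP signal ratio inhibition reaching or exceeding a fixed threshold, cut at about 30% in these data, passing the limit was not always enough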
T cell modulator: T cell immune modulation candidate; 330,000 tested, 0.068% active; response (vesicle binding), % at 7 µM; 2C CD8+ T cell-vesicle binding, flow cytometry; hits give low values;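 active means response, share of CD8 T cells binding vesicles, and their 90th percentile fluorescence all below set limits, cut at about 80% in these data, passing the limit was not always enough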;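 further: values below 100% mean blocked vesicle binding to the CD8+ T cells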
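Read-out – percent CD8+ FL2 mean versus row control · System – murine 2C transgenic CD8+ T lymphocytes · Times – 1.5 h cell–vesicle binding at 37 °C, then 20 min icy labelling · Control set – naked vesicles low, QL9 vesicles with vehicle high · Detection – cytometric PE anti-B7-1 and Alexa647 anti-CD8 signals after 1% paraformaldehyde fixation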
Of the large screens only hits and unclear results are named; the others gave an inactive call; ! = a repeat was not active.

CC(=O)Nc1ccc(NC(=O)Cc2ccc(S(=O)(=O)N3CCCCC3)cc2)cc1	none (no result: Rce1 inh, GRK2 inh, T cell modulator)
COc1cc(C(c2c(C(=O)O)[nH]c3ccccc23)c2c(C(=O)O)[nH]c3ccccc23)ccc1OCc1ccccc1	none
FC(F)(F)c1cc(-c2cccs2)nc(-n2cc(Br)cn2)n1	SKN-1 inh 45
Cc1cc2cc(CNC(=O)Cc3ccc([N+](=O)[O-])cc3)ccc2n1C	SKN-1 inh 39
CC1CCN(c2ccc(NC(=O)c3cccnc3)cc2)CC1	Myeloid diff MLP active
Cc1cc(C)c2cc(C#N)c(NCCCNC(=O)CCC(=O)O)nc2c1	Rce1 inh active
COc1cccc(/C=N/Nc2ncccc2[N+](=O)[O-])c1OC	none
Cc1cc(F)ccc1C(O)c1ncc(-c2ccccc2C(F)(F)F)[nH]1 (centres undefined)	none (no result: Rce1 inh, GRK2 inh, T cell modulator)
COc1ccc(CCNC(=O)COc2ccc3c(C)cc(=O)oc3c2)cc1	none (no result: Rce1 inh)
COc1ccc(NC(=O)CN2CCC(n3c(C)nc4cc(F)ccc43)CC2)c(OC)c1	none
COc1cc(C(=O)OCC(=O)Nc2ccc(OC(F)F)cc2)cc(OC)c1OC	none
CC(=O)Nc1nonc1NC(=O)CSc1nc2ccccc2o1	Myeloid diff MLP active
C[C@H]1CN(C2CCCCC2)C(=O)[C@@H]1CC(=O)Nc1ccc(Br)cc1	none (no result: Rce1 inh, GRK2 inh, T cell modulator)
Cc1ccc(NC(=S)NC2CCN(Cc3ccccc3)CC2)cc1C	Myeloid diff MLP active
S=C(NCc1ccccc1)Nc1ccncc1	Myeloid diff MLP active
Nc1nccc(N2CCCCC2)n1	none (no result: Rce1 inh, GRK2 inh, T cell modulator)
Cc1ccc(S(=O)(=O)N2CCN(C(=O)/C=C/c3ccco3)CC2)cc1	none
COc1ccc2[nH]c3c(c2c1)CCN1C(=O)C(CC(=O)NCc2ccco2)C[C@H](C(=O)N(C(C)C)C(C)C)[C@@]31C (some centres undefined)	none (no result: Rce1 inh, T cell modulator)
CC(NC(=O)Cc1ccc(F)cc1)c1ccccc1 (centres undefined)	T cell modulator 64
Cc1cc(OCC(O)CN2CCN(C)CC2)ccc1C(C)C (centres undefined)	SKN-1 inh 36!
Nc1ccc(-c2nc3ccccc3[nH]2)cc1	Rce1 inh inconclusive
CC(C)N1CCN(C2CSCCSC2)CC1CCO (centres undefined)	none
Clc1cc(Cl)c2nc(N3CCCC3)sc2c1	SKN-1 inh 37.2
Cc1ccc(C(=O)n2nc(-c3cccnc3)nc2N)cc1	SKN-1 inh 37
CCCS(=O)(=O)NC(=O)C1(C)CCN(C(=O)c2c(C)noc2C)C1 (centres undefined)	none (no result: Rce1 inh, GRK2 inh, T cell modulator)
CCCCn1nnnc1NCc1ccc(C)s1	SKN-1 inh 40.5
N#Cc1ccc(NC(=O)COC(=O)C2Cc3ccccc3CN2C(=O)c2ccccc2)cc1 (centres undefined)	Myeloid diff MLP active
O=C1OC[C@H]2CCCN2C(=O)[C@@H](CC(=O)N(CCO)Cc2ccccc2)C/C=C\C[C@H]1Cc1ccc(F)cc1	none (no result: Rce1 inh)
CCO/C(C)=N/n1c2nc3ccccc3nc2c2c(=O)n(Cc3ccccc3Cl)c(C)nc21	Myeloid diff MLP active
NC(=S)Nc1cccc2[nH]ccc12	none
Cc1ccc(C2=NNC3(CCOC(C)(C)C3)S2)cc1 (centres undefined)	none (no result: Rce1 inh)
COc1c(C(=O)Nc2nccs2)ccc2ccccc12	SKN-1 inh 55.2
Cc1nc(C)c(-c2ccccc2)c(=O)[nH]1	none
COc1ccc(S(=O)(=O)N(C)C[C@@H]2OCCCC[C@@H](C)Oc3ccc(NC(=O)NC(C)C)cc3C(=O)N([C@H](C)CO)C[C@@H]2C)cc1	none (no result: Rce1 inh, GRK2 inh, T cell modulator)
Cc1ccccc1S(=O)(=O)c1cc(C#N)c(=O)[nH]c1N	Rce1 inh active
O=C(Nc1ccccc1)O/N=C/c1ccc(F)cc1	SKN-1 inh 37
O=C(NCC1CCCO1)c1ccccc1-c1nc(-c2ccc(Cl)cc2)no1 (centres undefined)	Myeloid diff MLP active
CCOC(=O)c1c(-c2ccccc2)csc1NC(=O)c1cc(-c2ccccc2OC)on1	none
O=C(O)c1[nH]c2ccccc2c1C(c1ccccc1)c1c(C(=O)O)[nH]c2ccccc12	GRK2 inh 51
Cc1ccc2nc(NCCNC(=O)c3ccccc3)c(C#N)cc2c1	Myeloid diff MLP active
Cc1ccc2sc(NC(=O)c3ccc(N4C(=O)CCC4=O)cc3)nc2c1C	none
O=C1C(=C(O)c2ccccc2)C(=O)c2ccccc21	Rin1 Abl inh 13, Myeloid diff MLP active
